Screening results deposited in PubChem by several laboratories.
Most compounds without a hit are left out; they make up all but 29% or so of the library.
CYP2C19 inh: inhibitors of human CYP2C19. P33261. CYP2C19 Supersomes, luciferin-H EGE luminescence, 30 min. inhibition, % at 5 µM. hit rate 21% among 96,000. AID 778;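 active = CYP2C19 inhibition above a set limit at 5 µM in the primary screen, cut at about 50% in these data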;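 note: plate controls were negative control wells for no effect and 2.5 mM tranylcypromine positive control for full effect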
CYP2C9 inhib: inhibitors of human CYP2C9; CYP2C9 Supersomes, luciferin-H conversion, luminescence; inhibition, % at 5 µM; hit rate 20% among 96,000; AID 777;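 active = blocking of liver enzyme CYP2C9 beyond about 50% at 5 µM, limit read from the data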
Target sequence (P11712 whole entry, looked up): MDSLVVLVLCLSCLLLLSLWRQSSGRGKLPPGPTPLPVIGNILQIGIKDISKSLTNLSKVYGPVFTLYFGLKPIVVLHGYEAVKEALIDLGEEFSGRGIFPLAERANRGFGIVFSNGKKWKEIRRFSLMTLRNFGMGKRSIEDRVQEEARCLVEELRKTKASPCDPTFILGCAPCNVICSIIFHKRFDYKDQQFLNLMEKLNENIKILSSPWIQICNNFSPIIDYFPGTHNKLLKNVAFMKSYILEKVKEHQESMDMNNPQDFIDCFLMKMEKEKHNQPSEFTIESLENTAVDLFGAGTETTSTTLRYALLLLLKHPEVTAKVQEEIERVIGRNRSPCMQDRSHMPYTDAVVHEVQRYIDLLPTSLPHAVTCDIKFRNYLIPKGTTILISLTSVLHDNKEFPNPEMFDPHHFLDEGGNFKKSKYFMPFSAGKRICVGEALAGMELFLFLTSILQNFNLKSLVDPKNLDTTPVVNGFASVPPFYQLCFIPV
tolC growth inh: E. coli tolC mutant growth inhibition. E. coli BW25113 tolC mutant growth, OD615. AID 573. growth inhibition, % at 10 µM (by protocol). hit rate 2.2% among 65,000;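 active = growth inhibition at or above a cutoff equal to the mean over every tested compound plus 3 SD, cut at about 60% in these data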;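 note: growth measured after 20 h incubation at 37 °C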
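Test system: E. coli BW25113 ΔtolC::kan bacteria | Medium: Kanamycin-containing LB broth (50 µg/mL) | Dosing: One dose of 10 µM final | Times: 20 h incubation with compound, 37 °C | Detection: Optical density read at 615 nm | Read-out basis: Percent growth inhibition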
CYP2C9 activ: activators of human CYP2C9; P11712; recombinant CYP2C9, luciferin-H conversion, luminescence; stronger effect = higher value; factor 1 = untreated enzyme, 0 = blocked; activation factor at 5 µM; hit rate 1.4% among 96,000; AID 1024;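 active = activation factor of 2 or more for CYP2C9 at a 5 µM dose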;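 note: 0 = sulfaphenazole-blocked wells and 1 = vehicle-only wells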
E coli WT exp: growth inhibitors of E. coli BW25113 wild type; growth inhibition, % at 100 µM; AID 710; OD600 absorbance; hit rate 0.15% among 98,000;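 active = growth inhibition above about 50% at one test dose, limit read from the data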;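 note: growth measured after 20 h incubation at 37 °C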
CYP2C19 activ: activators of human cytochrome P450 2C19; P33261; recombinant CYP2C19, luciferin-H EGE luminescence; stronger effect = higher value; 0 = fully inhibited enzyme, 1 = untreated enzyme; activation factor at 5 µM; 96,000 tested, under 10 active; AID 1025;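 active = activation factor of at least 2 at 5 µM in the primary screen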;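 note: 0 = wells with 2.5 mM tranylcypromine and 1 = vehicle-only wells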
* hit, by the source's call; . = no result given.

SMILES	CYP2C19 inh	CYP2C9 inhib	tolC growth inh	CYP2C9 activ	E coli WT exp	CYP2C19 activ
CC1CCOC2(O1)C(=O)N(CN1CCN(c3cccc(Cl)c3)CC1)c1ccccc12 (stereo not given)	11	5	.	1	4	0.9
Cc1nnc(SCc2nnc(-c3ccc(Cl)cc3)o2)n1-c1ccccc1	60*	46	13	0.5	.	0.4
CCc1cccc(OCC(=O)Nc2ccc(S(=O)(=O)Nc3onc(C)c3C)cc2)c1	7	80*	15	0.2	12	0.9
Cc1ccc(NC(=O)COc2ccc(/C(N)=N/O)cc2)cc1C	.	.	-9	.	.	.
CC(=O)c1cccc(NC(=O)C2CCN(S(=O)(=O)c3c(C)n[nH]c3C)CC2)c1	71*	18	-3	0.8	-1	0.3
O=C(CN1CCCCC1)Nc1ccc(F)c(Cl)c1	81*	8	-7	0.9	7	0.2
COCC(=O)Nc1nc2ccc(S(C)(=O)=O)cc2s1	63*	77*	-11	0.2	3	0.4
Cc1ccc(C)c(NS(=O)(=O)c2cc(C(=O)N3CCc4ccccc4C3)ccc2Cl)c1	36	59*	.	0.4	-12	0.6
CC(=O)Nc1sc2c(c1C(N)=O)CCCC2	8	7	.	0.9	6	0.9
Cc1nc(N)nc(-c2ccccc2O)n1	22	31	.	0.7	8	0.8
O=C(Nc1nc(-c2ccccn2)cs1)c1ccc(Cl)s1	-2	5	100*	0.9	11	1
CCn1c(SCC(=O)c2ccc(Cl)cc2)nnc1C(C)C	77*	-16	-7	1.2	1	0.2
CCCC(=O)NC(=S)Nc1ccccc1F	42	29	.	0.7	9	0.6
Cc1nn(C)cc1/C=N\NC(=O)c1ccc2c(c1)c(C)c(C)n2Cc1ccccc1	76*	83*	.	0.2	-6	0.2
Cc1ccc(C(=O)NC2CCS(=O)(=O)C2)cc1S(=O)(=O)N1CCCCC1 (stereo not given)	-13	32	-4	0.7	-6	1.1
CCOC(=O)N1CCN(S(=O)(=O)c2ccc3c(c2)CCN3C(=O)CC)CC1	20	27	10	0.7	1	0.8
CCc1nnc(NC(=O)CN2CCN(c3nc(-c4ccccc4)cs3)CC2)s1	49	64*	32	0.4	-6	0.5
Fc1cccc(NC(=S)Nc2ccc(Br)cc2)c1	82*	58*	.	0.4	43	0.2
COc1ccc(C2NC(=O)C(C)S2)cc1 (stereo not given)	45	5	.	0.9	8	0.6
O=C(Nc1ccc(OC(F)(F)F)cc1)C1CCCN(S(=O)(=O)c2cccnc2)C1 (stereo not given)	99*	20	31	0.8	-28	0
Cc1ccc(C2(c3ccc(C)cc3)CC2C(=O)Nc2ccc([N+](=O)[O-])cc2O)cc1 (stereo not given)	20	75*	.	0.2	1	0.8
COc1ccc(C(=O)N(CN2CCCC2=O)c2cc(C)on2)cc1OC	-3	0	-4	1	9	1
CCCC1CCc2c(sc(NC(=O)c3cccs3)c2C(N)=O)C1 (stereo not given)	-14	14	.	0.9	-6	1.1
O=C(NCCO)c1ccc2c(c1)S(=O)(=O)c1ccccc1C2=O	-10	-8	-20	1.1	-5	1.1
CC(C)(C)c1nnc(NC(=O)NS(=O)(=O)c2ccccc2)s1	-3	21	.	0.8	-2	1
Cn1c(SCC(=O)c2cc3ccccc3o2)nnc1-c1ccccc1	84*	68*	4	0.3	5	0.2
COc1ccc(-c2noc(CCCC(=O)NCc3ccco3)n2)cc1OC	13	13	6	0.9	3	0.9
COc1ccc(Cn2c(-c3ccco3)nc3oc4cc(OC)ccc4c(=O)c3c2=O)cc1	4	12	86*	0.9	-23	1
O=C(Nc1ccc2c(c1)OCO2)c1cccc(F)c1	42	2	6	1	8	0.6
CC1(C)NC(=O)N(CCCOc2ccccc2Br)C1=O	89*	57*	.	0.4	5	0.1
